Drawing on ChEMBL document CHEMBL2380272, “Biological evaluation of bisbenzaldehydes against four Mycobacterium species” (Eur J Med Chem, 2013), this text covers MIC50 for 13 compounds.

The assay relates to Mycobacterium tuberculosis variant bovis. Put plainly: Antimycobacterial activity against Mycobacterium bovis AN5 assessed as growth inhibition after 6 days by luciferase reporter gene assay. It counts as functional. The conditions noted are these: AN5, 144 h. In outline: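 Mycobacteria carrying the pSMT1 luciferase reporter plasmid. Compounds came from 10 mM DMSO stocks and were serially diluted in 7H9 + 10% FCS. Thawed bacteria were filtered, recovered 1 h at 37 °C, then added at 50 000 RLU/mL. After 6 days of culture, light was read for 10 s after adding 1% n-decanal. Triplicates were run, and MIC50 was the concentration giving 50% growth inhibition.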
(In general: Reporter assays use an easily measured gene product as a stand-in for the process of interest.)

As a reminder, the MIC50 is an inhibitory concentration at the 50% level, which refers to growth in some studies and to a panel of isolates in others.

Molecules are shown by their SMILES. In brackets after ≈: the same amount, converted by molar mass.

On to `O=Cc1ccc(OCCCOc2ccc(C=O)cc2)cc1`, for which the MIC50 amounted to 2.65 µM (≈ 0.753 µg/mL).
As to `O=Cc1ccc(OCCCCOc2ccc(C=O)cc2)cc1`, the MIC50 is 2.51 µM (≈ 0.749 µg/mL).
Regarding `O=Cc1ccc(OCCCCCOc2ccc(C=O)cc2)cc1`, the MIC50 is 1.69 µM (≈ 0.528 µg/mL).
In the case of `O=Cc1ccc(OCCCCCCOc2ccc(C=O)cc2)cc1` it was 0.94 µM (≈ 0.307 µg/mL); in that of `O=Cc1ccc(OCCCCCCCOc2ccc(C=O)cc2)cc1`, 0.97 µM (≈ 0.33 µg/mL).
The same measure for `O=Cc1ccc(OCCCCCCCCOc2ccc(C=O)cc2)cc1`: 0.95 µM (≈ 0.337 µg/mL); for `O=Cc1ccc(OCCCCCCCCCOc2ccc(C=O)cc2)cc1`: 1.01 µM (≈ 0.372 µg/mL); for `O=Cc1ccc(OCCCCCCCCCCOc2ccc(C=O)cc2)cc1`: 0.81 µM (≈ 0.31 µg/mL).
In the case of `O=Cc1ccc(OCCCCCCCCCCCOc2ccc(C=O)cc2)cc1` it was 0.71 µM (≈ 0.282 µg/mL); in that of `O=Cc1ccc(OCCCCCCCCCCCCOc2ccc(C=O)cc2)cc1`, 0.64 µM (≈ 0.263 µg/mL).
In the case of `O=Cc1ccc(OCOc2ccc(C=O)cc2)cc1`, the MIC50 was found to be 2.93 µM (≈ 0.751 µg/mL).
As for `O=Cc1ccc(OCCOc2ccc(C=O)cc2)cc1`, the MIC50 was determined as 2.41 µM (≈ 0.651 µg/mL).
As to `NNC(=O)c1ccncc1` [ISONIAZID], the MIC50 was less than 0.1 µM.
